Assay results taken from ChEMBL document CHEMBL1629557, “Development of intergenotypic chimeric replicons to determine the broad-spectrum antiviral activities of hepatitis C virus polymerase inhibitors” (Antimicrob Agents Chemother, 2008).

What was measured:
Hepatitis C virus [1] = experiment: Ratio of EC50 for wild-type Hepatitis C virus isolate Con1 to EC50 for Hepatitis C virus isolate Con1 transfected with NS5B polymerase of HCV genotype 3a in human Huh7.5 cells by hRLuc reporter gene assay; type: functional, Hepacivirus hominis, Huh-7
Summary of the method: (§1)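 Stable Huh7.5 replicon cell lines, kept in medium with 250 μg/ml G418, seeded at 2e4/well and settled 30 min. Compounds were added in half-log serial dilutions with solvent (compound-free) controls for 3 days at 37°C, then hRLuc activity was read. Fold change is EC50 relative to wild-type Con-1.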

Hepatitis C virus [2] = experiment: Ratio of EC50 for wild-type Hepatitis C virus isolate Con1 to EC50 for Hepatitis C virus isolate Con1 with NS5B polymerase I482L mutant in human Huh7.5 cells by hRLuc reporter gene assay; type: functional, Hepacivirus hominis, Huh-7
Summary of the method: (§2)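 Transient assay: Huh7.5 cells electroporated with 10 μg in vitro replicon transcript at 220 V, seeded at 6 × 10^4 cells/well, and given 4 h recovery. Half-log serial compound dilutions with solvent controls were then added for 3 days at 37°C, and hRLuc luciferase was read. EC50 was taken as 50% of compound-free signal by nonlinear regression, as mean ± SD of 2–3 independent experiments. Fold change is relative to wild-type Con-1.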

Hepatitis C virus [3] = experiment: Ratio of EC50 for wild-type Hepatitis C virus isolate Con1 to EC50 for Hepatitis C virus isolate Con1 with NS5B polymerase L419I mutant in human Huh7.5 cells by hRLuc reporter gene assay; type: functional, Hepacivirus hominis, Huh-7; summary of the method: as §2
Hepatitis C virus [4] = experiment: Ratio of EC50 for wild-type Hepatitis C virus isolate Con1 to EC50 for Hepatitis C virus isolate Con1 transfected with NS5B polymerase of HCV genotype 2b in human Huh7.5 cells by hRLuc reporter gene assay; type: functional, Hepacivirus hominis, Huh-7; summary of the method: as §1
Hepatitis C virus [5] = experiment: Ratio of EC50 for wild-type Hepatitis C virus isolate Con1 to EC50 for Hepatitis C virus isolate Con1 with NS5B polymerase L419I and I482L mutant in human Huh7.5 cells by hRLuc reporter gene assay; type: functional, Hepacivirus hominis, Huh-7; summary of the method: as §2
Hepatitis C virus [6] = experiment: Ratio of EC50 for wild-type Hepatitis C virus isolate Con1 to EC50 for Hepatitis C virus isolate Con1 transfected with NS5B polymerase of HCV genotype 4a in human Huh7.5 cells by hRLuc reporter gene assay; type: functional, Hepacivirus hominis, Huh-7; summary of the method: as §1
Hepatitis C virus [7] = experiment: Ratio of EC50 for wild-type Hepatitis C virus isolate Con1 to EC50 for Hepatitis C virus genotype 1a H77 in human Huh7.5 cells by hRLuc reporter gene assay; type: functional, Hepacivirus hominis, Huh-7; summary of the method: as §1
Hepatitis C virus [8] = experiment: Ratio of EC50 for wild-type Hepatitis C virus isolate Con1 to EC50 for Hepatitis C virus isolate Con1 transfected with NS5B polymerase of HCV genotype 5a in human Huh7.5 cells by hRLuc reporter gene assay; type: functional, Hepacivirus hominis, Huh-7; summary of the method: as §1
Hepatitis C virus [9] = experiment: Ratio of EC50 for wild-type Hepatitis C virus isolate Con1 to EC50 for Hepatitis C virus genotype 2a JFH1 in human Huh7.5 cells by hRLuc reporter gene assay; type: functional, Hepacivirus hominis, Huh-7; summary of the method: as §1
Hepatitis C virus [10] = experiment: Antiviral activity against Hepatitis C virus isolate Con1 transfected with NS5B polymerase of HCV genotype 4a infected in human Huh7.5 cells assessed as decrease in viral RNA replication after 3 days by hRLuc reporter gene assay; type: functional, organism-based, Hepacivirus hominis; conditions: Con1, Huh-7, 72 h; summary of the method: as §1
Hepatitis C virus [11] = experiment: Antiviral activity against Hepatitis C virus isolate Con1 transfected with NS5B polymerase of HCV genotype 3a infected in human Huh7.5 cells assessed as decrease in viral RNA replication after 3 days by hRLuc reporter gene assay; type: functional, organism-based, Hepacivirus hominis; conditions: Con1, Huh-7, 72 h; summary of the method: as §1
Hepatitis C virus [12] = experiment: Antiviral activity against Hepatitis C virus isolate Con1 infected in human Huh7.5 cells assessed as decrease in viral RNA replication after 3 days by hRLuc reporter gene assay; type: functional, organism-based, Hepacivirus hominis; conditions: Con1, Huh-7, 72 h; summary of the method: as §1
Hepatitis C virus [13] = experiment: Antiviral activity against Hepatitis C virus genotype 2a JFH1 infected in human Huh7.5 cells assessed as decrease in viral RNA replication after 3 days by hRLuc reporter gene assay; type: functional, organism-based, Hepacivirus hominis; conditions: JFH-1, Huh-7, 72 h; summary of the method: as §1
Hepatitis C virus [14] = experiment: Antiviral activity against Hepatitis C virus isolate Con1 transfected with NS5B polymerase of HCV genotype 2b in human Huh7.5 cells assessed as decrease in viral RNA replication after 3 days by hRLuc reporter gene assay; type: functional, organism-based, Hepacivirus hominis; conditions: Con1, Huh-7, 72 h; summary of the method: as §1
Hepatitis C virus [15] = experiment: Antiviral activity against Hepatitis C virus genotype 1a H77 infected in human Huh7.5 cells assessed as decrease in viral RNA replication after 3 days by hRLuc reporter gene assay; type: functional, organism-based, Hepacivirus hominis; conditions: genotype 1a H77, Huh-7, 72 h; summary of the method: as §1
Hepatitis C virus [16] = experiment: Antiviral activity against Hepatitis C virus isolate Con1 transfected with NS5B polymerase of HCV genotype 5a infected in human Huh7.5 cells assessed as decrease in viral RNA replication after 3 days by hRLuc reporter gene assay; type: functional, organism-based, Hepacivirus hominis; conditions: Con1, Huh-7, 72 h; summary of the method: as §1

SMILES | fold change (FC) (Hepatitis C virus [1]) | fold change (FC) (Hepatitis C virus [2]) | fold change (FC) (Hepatitis C virus [3]) | fold change (FC) (Hepatitis C virus [4]) | fold change (FC) (Hepatitis C virus [5]) | fold change (FC) (Hepatitis C virus [6]) | fold change (FC) (Hepatitis C virus [7]) | fold change (FC) (Hepatitis C virus [8]) | fold change (FC) (Hepatitis C virus [9]) | EC50 (Hepatitis C virus [10]) [µM] | EC50 (Hepatitis C virus [11]) [µM] | EC50 (Hepatitis C virus [12]) [µM] | EC50 (Hepatitis C virus [13]) [µM] | EC50 (Hepatitis C virus [14]) [µM] | EC50 (Hepatitis C virus [15]) [µM] | EC50 (Hepatitis C virus [16]) [µM]
C[C@@]1(O)[C@H](O)[C@@H](CO)O[C@H]1n1ccc(N)nc1=O | 0.2 | 1 | 1 | 0.4 | 2 | 2 | 1 | 0.5 | 1 |  |  |  |  |  |  | 
NC(=O)COc1ccc2c(c1)S(=O)(=O)N=C(c1c(O)c3ccccc3n(NC3CCC3)c1=O)N2 | >970 | 0.5 | 0.2 | >970 | 0.2 | 758 | 4 | 152 | >970 | 25 | > 32 | 0.033 | > 32 | > 32 | 0.14 | 5
CNC(=O)c1c(-c2ccc(F)cc2)oc2cc(N(CCO)S(C)(=O)=O)c(C3CC3)cc12 [NESBUVIR] | 1 | 1 | 2 | 1 | 3 | 2 | 1 | 0.1 | 3 | 0.069 | 0.051 | 0.042 | 0.13 | 0.055 | 0.038 | 0.0032
O=C(O)c1ccc2c(c1)nc(-c1ccc(OCc3cc(C(=O)N4CCC(O)CC4)ccc3-c3ccc(Cl)cc3)cc1F)n2C1CCCCC1 | 0.2 | 3 | 4 | 33 | 8 | 2 | 1 | 0.2 | 8 | 1.5 | 0.21 | 0.9 | 6.9 | 30 | 0.49 | 0.16
COc1ccc2c(O[C@@H]3C[C@H]4C(=O)N[C@@]5(C(=O)O)C[C@@H]5/C=C\CCCCC[C@H](NC(=O)OC(C)(C)C)C(=O)N4C3)cc(-c3ccccn3)nc2c1 [listing 1 of 2 here] |  |  |  |  |  |  |  |  |  | 0.053 | 0.022 | 0.0066 | 0.74 | 0.026 | 0.02 | 0.023
COc1ccc2c(O[C@@H]3C[C@H]4C(=O)N[C@@]5(C(=O)O)C[C@@H]5/C=C\CCCCC[C@H](NC(=O)OC(C)(C)C)C(=O)N4C3)cc(-c3ccccn3)nc2c1 [listing 2 of 2 here] | 3 |  |  | 4 |  | 8 | 3 | 3 | 112 |  |  |  |  |  |  | 
CC(C)C#Cc1cc(N(C(=O)[C@H]2CC[C@H](C)CC2)C(C)C)c(C(=O)O)s1 | >1280 | 201 | 326 | >1280 | 2238 | 88 | 1 | 8 | 244 | 2.2 | > 32 | 0.025 | 6.1 | > 32 | 0.02 | 0.2
